{"source": "ChEMBL document CHEMBL2169769", "about": "“Synthesis and biological characterization of protease-activated prodrugs of doxazolidine” (J Med Chem, 2012)", "key": {"MCF7 [1]": {"test_system": "MCF7", "assay": "Drug uptake in human MCF7 cells increase in compound uptake-induced anthracycline fluorescence in presence of plasmin at 0.5 uM after 4 to 5 hrs by flow cytometry relative to untreated control", "type": "ADME, cell-based", "conditions": "mcf7, 0.5 µM; call rule not given here", "summary_of_the_method": "(§1)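 MCF-7 or MiaPaCa-2 plated 250,000/well, adhered overnight, switched to serum-free medium with 0.5 µM prodrug alone or plus 0.2 U human plasmin (final) for up to 5 h. Trypsinised cells read by flow cytometry (FL3) for anthracycline fluorescence; mean values expressed as fold over untreated cells.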"}, "[2]": {"assay": "Cytotoxicity against human L3.3 cells incubated for 24 hrs measured after 5 days in presence of 0.2 U human plasmin", "type": "functional, cell-based", "summary_of_the_method": "(§2)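 Cells seeded 1000/well, adhered overnight, then serum-free medium with or without plasmin, trypsin, cathepsin B or papain (0.2 U/well), aprotinin (5 µM) or protease inhibitor cocktail (1X). Prodrug 2000–1 nM final, 24 h; then complete medium up to 5 days or control 80% confluence. Formalin fixed, crystal violet, A582; % of control fit to variable-slope sigmoid for IC50.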"}, "HEK-293T": {"test_system": "HEK-293T", "assay": "Cytotoxicity against human HEK293T cells incubated for 24 hrs measured after 5 days in presence of 0.2 U human plasmin", "type": "cell-based", "summary_of_the_method": "as §2"}, "SHP77 [3]": {"test_system": "SHP77", "assay": "Cytotoxicity against doxorubicin-resistant human SHP77 cells incubated for 24 hrs measured after 5 days in presence of 0.2 U human plasmin", "type": "functional, cell-based", "summary_of_the_method": "as §2"}, "[4]": {"assay": "Cytotoxicity against human L3.6PL cells incubated for 24 hrs measured after 5 day", "type": "functional, cell-based", "summary_of_the_method": "as §2"}, "BXPC-3 [5]": {"test_system": "BXPC-3", "assay": "Cytotoxicity against human BxPC3 cells incubated for 24 hrs measured after 5 days in presence of 0.2 U human plasmin", "type": "functional, cell-based", "summary_of_the_method": "as §2"}, "[6]": {"assay": "Cytotoxicity against human L3.3 cells incubated for 24 hrs measured after 5 day", "type": "functional, cell-based", "summary_of_the_method": "as §2"}, "BXPC-3 [7]": {"test_system": "BXPC-3", "assay": "Cytotoxicity against human BxPC3 cells incubated for 24 hrs measured after 5 days", "type": "functional, cell-based", "summary_of_the_method": "as §2"}, "MCF7 [8]": {"test_system": "MCF7", "assay": "Cytotoxicity against human MCF7 cells incubated for 24 hrs measured after 5 days in presence of 0.2 U cathepsin B", "type": "functional, cell-based", "summary_of_the_method": "as §2"}, "MCF7 [9]": {"test_system": "MCF7", "assay": "Cytotoxicity against human MCF7 cells incubated for 24 hrs measured after 5 days in presence of 0.2 U papain", "type": "functional, cell-based", "summary_of_the_method": "as §2"}, "MCF7 [10]": {"test_system": "MCF7", "assay": "Cytotoxicity against human MCF7 cells incubated for 24 hrs measured after 5 days in presence of 0.2 U plasmin", "type": "functional, cell-based", "summary_of_the_method": "as §2"}, "MIA PaCa-2 [11]": {"test_system": "MIA PaCa-2", "assay": "Cytotoxicity against human MIAPaCa2 cells incubated for 24 hrs measured after 5 days in presence of complete protease inhibitor cocktail", "type": "functional, cell-based", "summary_of_the_method": "as §2"}, "[12]": {"assay": "Prodrug conversion assessed as release dozax at 50 uM at pH 7.4 in PBS buffer in presence of human plasmin after 2 hrs by RP-HPLC", "type": "ADME", "conditions": "pH 7.4, 2 h", "summary_of_the_method": "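50 µM prodrug with 1.2 µg/mL human plasmin in PBS pH 7.4 at 37 °C. Samples taken over time, ethanol-quenched, analysed by RP-HPLC at 480 nm for prodrug and dox; repeated runs fit to single-exponential association model.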"}, "[13]": {"molecular_target": "Plasminogen (Homo sapiens) (UniProt P00747)", "sequence (P00747 97-580 limits assumed)": "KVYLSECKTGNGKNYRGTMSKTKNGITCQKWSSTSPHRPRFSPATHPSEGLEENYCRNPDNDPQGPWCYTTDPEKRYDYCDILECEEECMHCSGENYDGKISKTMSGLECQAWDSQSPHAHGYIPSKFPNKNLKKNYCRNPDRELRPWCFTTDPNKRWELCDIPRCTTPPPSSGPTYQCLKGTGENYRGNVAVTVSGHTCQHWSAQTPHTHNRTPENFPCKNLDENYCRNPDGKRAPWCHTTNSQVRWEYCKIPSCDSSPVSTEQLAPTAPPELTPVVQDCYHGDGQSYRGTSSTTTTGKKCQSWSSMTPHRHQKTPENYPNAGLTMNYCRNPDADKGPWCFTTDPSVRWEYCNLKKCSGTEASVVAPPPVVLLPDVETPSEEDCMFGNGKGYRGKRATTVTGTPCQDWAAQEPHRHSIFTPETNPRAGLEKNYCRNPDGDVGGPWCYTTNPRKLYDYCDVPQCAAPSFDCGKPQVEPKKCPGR", "sequence (P00747 581-810 limits assumed)": "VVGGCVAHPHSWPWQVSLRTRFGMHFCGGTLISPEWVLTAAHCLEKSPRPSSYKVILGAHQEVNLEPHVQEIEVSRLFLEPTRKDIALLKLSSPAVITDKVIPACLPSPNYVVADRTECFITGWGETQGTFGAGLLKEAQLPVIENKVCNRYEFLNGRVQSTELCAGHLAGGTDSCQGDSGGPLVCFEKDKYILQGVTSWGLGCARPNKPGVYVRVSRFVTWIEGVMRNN", "assay": "Activity of human plasmin assessed as compound hydrolysis measuring enzyme specific activity at 50 uM at pH 7.4 in PBS buffer by RP-HPLC", "summary_of_the_method": "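Specific activity from hydrolysis time courses at 37 °C with 50 µM substrate. Plasmin in PBS pH 7.4; cathepsin B diluted two-fold in PBS-NAC, reacted in PBS-NAC (10 mM N-acetylcysteine) pH 6.5. Ethanol-quenched aliquots, protein precipitated at −20 °C, RP-HPLC at 480 nm tracking dox release. Linear least-squares slope used; 1 U = 1 µM substrate hydrolysed per min.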"}, "[14]": {"molecular_target": "Cathepsin B (Homo sapiens) (UniProt P07858)", "assay": "Activity of human cathepsin B assessed as enzyme catalytic efficiency for compound hydrolysis at 50 uM at pH 6.5 in PBS buffer containing 10 mM N-acetylcysteine by RP-HPLC", "summary_of_the_method": "(§3)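 Michaelis-Menten kinetics, substrate 10–400 µM at 37 °C. Plasmin: 0.2 U, PBS pH 7.4, 4 min. Cathepsin B: 0.08 U, PBS-NAC pH 6.5, 20 min. Quenched with equal volume ethanol, −20 °C ≥2 h, centrifuged, supernatant RP-HPLC at 480 nm. Rates (µM/min) fit by non-linear least squares; triplicates.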"}, "Papain (Carica papaya)": {"molecular_target": "T1, Papain (Carica papaya) (UniProt P00784)", "T1 sequence (whole entry)": "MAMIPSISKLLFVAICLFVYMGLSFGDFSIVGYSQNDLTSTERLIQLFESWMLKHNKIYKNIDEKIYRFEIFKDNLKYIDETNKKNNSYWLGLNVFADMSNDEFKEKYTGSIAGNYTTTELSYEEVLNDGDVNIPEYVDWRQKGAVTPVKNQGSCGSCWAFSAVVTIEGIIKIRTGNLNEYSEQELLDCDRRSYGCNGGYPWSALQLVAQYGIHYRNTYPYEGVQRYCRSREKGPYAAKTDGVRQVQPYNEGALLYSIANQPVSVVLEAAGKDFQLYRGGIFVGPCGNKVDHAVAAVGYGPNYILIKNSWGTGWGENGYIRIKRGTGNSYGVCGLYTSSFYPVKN", "assay": "Activity of papaya papain assessed as compound hydrolysis measuring enzyme specific activity at 50 uM at pH 6.5 in PBS buffer containing 10 mM N-acetylcysteine by RP-HPLC", "summary_of_the_method": "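50 µM prodrug incubated at 37 °C with enzyme: trypsin in PBS; papain diluted two-fold in PBS-NAC (PBS + 10 mM N-acetylcysteine), reacted in PBS-NAC pH 6.5. Aliquots quenched in equal volume ethanol, −20 °C ≥2 h, centrifuged; supernatant RP-HPLC at 480 nm for substrate loss and dox gain. Slope of linear fit gives activity; 1 U = 1 µM prodrug hydrolysed per min.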"}, "Homo sapiens": {"organism": "Homo sapiens", "assay": "Selectivity ratio of Kcat of human plasmin to Kcat of human cathepsin B", "summary_of_the_method": "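Michaelis–Menten kinetics with human enzymes and substrate at 10–400 µM, 37 °C. Plasmin: 0.2 U in PBS pH 7.4 for 4 min. Cathepsin B: 0.08 U in PBS with 10 mM N-acetylcysteine, pH 6.5, for 20 min. Quenched with ethanol, held at −20 °C ≥2 h, centrifuged. Dox release read by RP-HPLC at 480 nm. Rates (µM/min) fit by non-linear least squares; triplicate.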"}, "Plasma": {"test_system": "Plasma", "assay": "Stability in human plasma assessed as doxorubicin production at 50 uM incubated over 24 hrs by RP-HPLC", "type": "ADME, cell-free", "summary_of_the_method": "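Prodrug diluted to 50 µM final in undiluted plasma from healthy human donors, 37 °C for 24 h. Aliquots at 0.25, 1, 3, 8, 12 and 24 h were quenched with equal-volume ethanol and held at −20 °C overnight; protein was spun out. Supernatant run on RP-HPLC; percent prodrug and dox taken from relative 480 nm absorbance, counting all 480 nm species; triplicate.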"}, "MIA PaCa-2 [15]": {"test_system": "MIA PaCa-2", "assay": "Cytotoxicity against human MIAPaCa2 cells incubated for 24 hrs measured after 5 days", "type": "functional, cell-based", "summary_of_the_method": "as §2"}, "MIA PaCa-2 [16]": {"test_system": "MIA PaCa-2", "assay": "Cytotoxicity against human MIAPaCa2 cells incubated for 24 hrs measured after 5 days in presence of 0.2 U trypsin", "type": "functional, cell-based", "summary_of_the_method": "as §2"}, "[17]": {"molecular_target": "Plasminogen (Homo sapiens) (UniProt P00747)", "assay": "Activity of human plasmin assessed as enzyme catalytic efficiency for compound hydrolysis at 50 uM at pH 7.4 in PBS buffer by RP-HPLC", "summary_of_the_method": "as §3"}, "SHP77 [18]": {"test_system": "SHP77", "assay": "Cytotoxicity against human doxorubicin-resistant SHP77 cells incubated for 24 hrs measured after 5 days", "type": "functional, cell-based", "summary_of_the_method": "as §2"}, "MCF7 [19]": {"test_system": "MCF7", "assay": "Drug uptake in human MCF7 cells increase in compound uptake-induced anthracycline fluorescence in absence of plasmin at 0.5 uM up to 5 hrs by flow cytometry relative to untreated control", "type": "ADME, cell-based", "conditions": "mcf7, 5 h", "summary_of_the_method": "as §1"}}, "data": [{"smiles": "COc1cccc2c1C(=O)c1c(O)c3c(c(O)c1C2=O)C[C@@](O)(C(=O)CO)C[C@@H]3O[C@H]1C[C@H]2[C@H](OCN2C(=O)OCc2ccc(NC(=O)[C@H](CCCCN)NC(=O)[C@H](Cc3ccccc3)NC(=O)[C@@H](C)NC(=O)CNC(C)=O)cc2)[C@H](C)O1.O=P(O)(O)O", "values": [{"measurement": "fold change (FC)", "setting": "MCF7 [1]", "value": 7}, {"measurement": "IC50", "setting": "[2]", "value": 3.98, "unit": "nM"}, {"measurement": "IC50", "setting": "HEK-293T", "value": 3.02, "unit": "nM"}, {"measurement": "IC50", "setting": "SHP77 [3]", "value": 29.5, "unit": "nM"}, {"measurement": "IC50", "setting": "[4]", "value": 316, "unit": "nM"}, {"measurement": "IC50", "setting": "BXPC-3 [5]", "value": 39.8, "unit": "nM"}, {"measurement": "IC50", "setting": "[6]", "value": 251, "unit": "nM"}, {"measurement": "IC50", "setting": "BXPC-3 [7]", "value": 1000, "unit": "nM"}, {"measurement": "IC50", "setting": "MCF7 [8]", "value": 120, "unit": "nM"}, {"measurement": "IC50", "setting": "MCF7 [9]", "value": 60.3, "unit": "nM"}, {"measurement": "IC50", "setting": "MCF7 [10]", "value": 26.9, "unit": "nM"}, {"measurement": "IC50", "setting": "MIA PaCa-2 [11]", "value": 398, "unit": "nM"}, {"measurement": "Drug metabolism", "setting": "[12]", "value": "Active"}, {"measurement": "Activity", "setting": "[13]", "value": 1940, "unit": "U/mg"}, {"measurement": "Activity", "setting": "[14]", "value": 4.59, "unit": "×10³ /M/s"}, {"measurement": "Activity", "setting": "Papain (Carica papaya)", "value": 890, "unit": "U/mg"}, {"measurement": "Ratio", "setting": "Homo sapiens", "value": 5}, {"measurement": "Stability", "setting": "Plasma", "value": "Stable"}, {"measurement": "IC50", "setting": "MIA PaCa-2 [15]", "value": 251, "unit": "nM"}, {"measurement": "IC50", "setting": "MIA PaCa-2 [16]", "value": 26.3, "unit": "nM"}, {"measurement": "Activity", "setting": "[17]", "value": 1.43, "unit": "×10⁴ /M/s"}, {"measurement": "IC50", "setting": "SHP77 [18]", "value": 1580, "unit": "nM"}, {"measurement": "fold change (FC)", "setting": "MCF7 [19]", "value": 2}]}]}
